Reference: ChEMBL document CHEMBL3797186, “Single Residue Substitutions That Confer Voltage-Gated Sodium Ion Channel Subtype Selectivity in the NaV1.7 Inhibitory Peptide GpTx-1” (J Med Chem, 2016)
Positions of bridges follow the written chain, without caps; N, C: chain ends. Non-standard residues stand in square brackets, D forms with d. Residues, ends and D or L forms follow the SMILES beside them. 1Nal = N[C@@H](Cc1cccc2ccccc12)C(=O)O

Legend:
[1] = molecular target: Sodium channel protein type 5 subunit alpha (Homo sapiens, UniProt Q14524); assay: Inhibition of human Nav1.5 expressed in HEK293 cells assessed as inward peak current by ion-works quattro patch clamp electrophysiology method; format: cell-based
Outline: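 Stable HEK293 line expressing human NaV1.5, recorded by population patch clamp on the IonWorks Quattro.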

[2] = molecular target: Sodium channel protein type 9 subunit alpha (Homo sapiens, UniProt Q15858); assay: Inhibition of human Nav1.7 expressed in HEK293 cells assessed as inward peak current by ion-works quattro patch clamp electrophysiology method; format: cell-based
Sodium channel protein type 9 subunit alpha, sequence (Q15858 whole entry): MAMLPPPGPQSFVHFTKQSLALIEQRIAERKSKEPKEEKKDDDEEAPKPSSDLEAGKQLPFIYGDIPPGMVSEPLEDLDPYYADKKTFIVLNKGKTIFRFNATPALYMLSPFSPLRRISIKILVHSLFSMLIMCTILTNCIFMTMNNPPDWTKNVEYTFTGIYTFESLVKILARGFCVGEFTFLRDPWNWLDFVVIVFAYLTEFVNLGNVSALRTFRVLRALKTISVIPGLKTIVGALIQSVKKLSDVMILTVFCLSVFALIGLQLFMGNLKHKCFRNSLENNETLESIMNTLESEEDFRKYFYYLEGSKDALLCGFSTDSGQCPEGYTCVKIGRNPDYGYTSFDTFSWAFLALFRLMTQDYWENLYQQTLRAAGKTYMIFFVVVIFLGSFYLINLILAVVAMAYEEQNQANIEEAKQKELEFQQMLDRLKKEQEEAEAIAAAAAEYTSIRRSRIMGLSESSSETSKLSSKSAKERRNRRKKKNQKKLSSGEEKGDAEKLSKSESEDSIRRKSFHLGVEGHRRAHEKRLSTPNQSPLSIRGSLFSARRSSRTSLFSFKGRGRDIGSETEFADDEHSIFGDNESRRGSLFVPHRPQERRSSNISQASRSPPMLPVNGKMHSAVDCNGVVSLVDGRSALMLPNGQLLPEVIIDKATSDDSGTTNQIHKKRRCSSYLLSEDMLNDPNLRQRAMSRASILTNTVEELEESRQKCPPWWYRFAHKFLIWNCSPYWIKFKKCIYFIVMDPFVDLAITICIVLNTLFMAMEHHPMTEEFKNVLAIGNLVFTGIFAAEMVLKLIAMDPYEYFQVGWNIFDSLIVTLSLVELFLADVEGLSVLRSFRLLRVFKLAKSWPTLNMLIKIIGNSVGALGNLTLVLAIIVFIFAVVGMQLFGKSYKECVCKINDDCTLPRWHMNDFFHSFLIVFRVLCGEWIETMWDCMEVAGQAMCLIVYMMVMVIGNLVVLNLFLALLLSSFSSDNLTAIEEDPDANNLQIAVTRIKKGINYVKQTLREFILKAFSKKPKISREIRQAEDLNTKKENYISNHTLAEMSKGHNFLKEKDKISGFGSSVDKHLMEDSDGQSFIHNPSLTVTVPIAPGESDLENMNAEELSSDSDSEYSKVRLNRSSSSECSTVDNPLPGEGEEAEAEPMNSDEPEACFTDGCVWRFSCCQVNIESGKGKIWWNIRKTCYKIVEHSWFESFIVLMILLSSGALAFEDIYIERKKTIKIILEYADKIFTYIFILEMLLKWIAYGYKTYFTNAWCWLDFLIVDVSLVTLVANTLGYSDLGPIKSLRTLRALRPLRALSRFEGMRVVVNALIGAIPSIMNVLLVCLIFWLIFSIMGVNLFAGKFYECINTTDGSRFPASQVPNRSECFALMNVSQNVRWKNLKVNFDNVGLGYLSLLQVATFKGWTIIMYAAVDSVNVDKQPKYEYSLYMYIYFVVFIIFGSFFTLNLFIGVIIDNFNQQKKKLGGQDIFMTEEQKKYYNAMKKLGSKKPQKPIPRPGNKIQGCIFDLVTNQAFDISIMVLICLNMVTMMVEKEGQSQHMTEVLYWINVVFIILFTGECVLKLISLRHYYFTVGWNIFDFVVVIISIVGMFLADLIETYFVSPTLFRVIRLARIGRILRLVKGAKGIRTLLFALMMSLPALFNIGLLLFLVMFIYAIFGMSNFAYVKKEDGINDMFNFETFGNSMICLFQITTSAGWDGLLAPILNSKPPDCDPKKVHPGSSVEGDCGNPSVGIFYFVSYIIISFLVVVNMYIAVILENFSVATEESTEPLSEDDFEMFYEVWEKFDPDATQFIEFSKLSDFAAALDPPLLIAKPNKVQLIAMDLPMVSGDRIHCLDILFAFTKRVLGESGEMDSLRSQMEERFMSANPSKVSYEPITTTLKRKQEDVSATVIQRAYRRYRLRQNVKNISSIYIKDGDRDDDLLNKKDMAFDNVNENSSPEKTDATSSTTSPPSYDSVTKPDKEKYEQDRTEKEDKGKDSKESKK

Sodium channel protein type 5 subunit alpha, sequence (Q14524 whole entry): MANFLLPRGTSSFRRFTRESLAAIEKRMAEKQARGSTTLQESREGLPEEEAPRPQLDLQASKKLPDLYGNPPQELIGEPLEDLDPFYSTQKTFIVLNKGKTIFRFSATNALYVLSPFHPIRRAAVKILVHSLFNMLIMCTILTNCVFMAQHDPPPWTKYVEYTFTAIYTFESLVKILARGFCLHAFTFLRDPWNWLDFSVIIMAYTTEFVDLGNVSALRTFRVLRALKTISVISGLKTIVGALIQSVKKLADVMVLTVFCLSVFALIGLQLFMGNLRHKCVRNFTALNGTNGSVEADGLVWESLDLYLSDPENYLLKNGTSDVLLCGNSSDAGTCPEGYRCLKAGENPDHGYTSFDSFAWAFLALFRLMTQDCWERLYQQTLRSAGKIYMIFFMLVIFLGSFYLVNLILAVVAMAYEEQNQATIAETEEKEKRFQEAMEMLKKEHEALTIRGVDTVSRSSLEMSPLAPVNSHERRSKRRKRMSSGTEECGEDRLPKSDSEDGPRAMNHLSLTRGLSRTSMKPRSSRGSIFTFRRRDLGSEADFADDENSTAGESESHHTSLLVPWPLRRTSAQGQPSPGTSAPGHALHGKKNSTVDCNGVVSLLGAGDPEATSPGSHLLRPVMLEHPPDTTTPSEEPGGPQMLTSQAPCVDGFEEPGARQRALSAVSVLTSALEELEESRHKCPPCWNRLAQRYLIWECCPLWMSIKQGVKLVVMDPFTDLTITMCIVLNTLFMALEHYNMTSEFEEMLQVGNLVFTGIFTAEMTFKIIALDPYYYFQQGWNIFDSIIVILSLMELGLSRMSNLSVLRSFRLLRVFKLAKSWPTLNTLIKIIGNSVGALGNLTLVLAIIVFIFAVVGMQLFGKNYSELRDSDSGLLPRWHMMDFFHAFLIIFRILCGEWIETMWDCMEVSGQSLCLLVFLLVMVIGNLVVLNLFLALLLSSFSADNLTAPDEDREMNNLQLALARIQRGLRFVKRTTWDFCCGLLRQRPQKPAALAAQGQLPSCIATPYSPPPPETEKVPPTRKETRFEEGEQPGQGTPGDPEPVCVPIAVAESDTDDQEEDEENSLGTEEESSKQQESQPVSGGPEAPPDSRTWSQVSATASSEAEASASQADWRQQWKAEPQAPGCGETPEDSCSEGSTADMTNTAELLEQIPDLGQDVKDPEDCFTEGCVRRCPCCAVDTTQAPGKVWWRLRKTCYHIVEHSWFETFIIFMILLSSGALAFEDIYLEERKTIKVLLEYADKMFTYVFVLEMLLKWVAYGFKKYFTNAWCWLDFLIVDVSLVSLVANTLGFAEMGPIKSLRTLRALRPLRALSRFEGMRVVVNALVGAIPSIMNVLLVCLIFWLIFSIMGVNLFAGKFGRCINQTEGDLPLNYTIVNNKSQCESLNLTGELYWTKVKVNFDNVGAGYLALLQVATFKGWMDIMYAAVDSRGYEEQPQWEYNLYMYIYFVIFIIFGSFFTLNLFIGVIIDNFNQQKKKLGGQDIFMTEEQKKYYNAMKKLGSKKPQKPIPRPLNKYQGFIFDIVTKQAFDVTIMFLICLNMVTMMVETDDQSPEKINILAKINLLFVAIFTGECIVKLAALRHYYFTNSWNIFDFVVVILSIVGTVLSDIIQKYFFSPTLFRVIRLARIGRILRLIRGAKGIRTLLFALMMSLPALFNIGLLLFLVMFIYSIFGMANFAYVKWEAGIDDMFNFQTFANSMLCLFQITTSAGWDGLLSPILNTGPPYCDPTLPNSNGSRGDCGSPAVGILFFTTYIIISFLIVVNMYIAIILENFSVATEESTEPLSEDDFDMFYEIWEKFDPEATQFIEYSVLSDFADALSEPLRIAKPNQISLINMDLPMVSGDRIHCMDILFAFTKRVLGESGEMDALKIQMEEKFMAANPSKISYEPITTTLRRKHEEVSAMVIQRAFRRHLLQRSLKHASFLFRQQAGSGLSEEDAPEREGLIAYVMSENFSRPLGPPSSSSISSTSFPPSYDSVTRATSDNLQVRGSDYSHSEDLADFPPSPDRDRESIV

With `CC[C@H](C)[C@@H]1NC(=O)[C@@H]2CSSC[C@@H]3NC(=O)[C@H](C(C)C)NC(=O)[C@H](CC(C)C)NC(=O)[C@H](CC(N)=O)NC(=O)[C@@H]4CCCN4C(=O)[C@H](CCCNC(=N)N)NC(=O)[C@H](CSSC[C@H](NC(=O)[C@@H](N)Cc4cccc5ccccc45)C(=O)N[C@@H](CC(C)C)C(=O)NCC(=O)N[C@@H](Cc4ccccc4)C(=O)N[C@@H](CCSC)C(=O)N[C@@H](CCCNC(=N)N)C(=O)N[C@@H](CCCCN)C(=O)N2)NC(=O)[C@H](CSSC[C@@H](C(=O)N[C@@H](CCCCN)C(=O)N[C@@H](Cc2ccc(O)cc2)C(=O)N[C@H](C(=O)N[C@@H](Cc2ccccc2)C(N)=O)C(C)C)NC(=O)[C@H](Cc2c[nH]c4ccccc24)NC(=O)[C@H](CCCCN)NC(=O)[C@H](Cc2c[nH]cn2)NC(=O)[C@H]([C@@H](C)O)NC(=O)[C@H](CCCNC(=N)N)NC(=O)[C@H](CO)NC3=O)NC(=O)[C@H](CCCCN)NC(=O)[C@H](CC(=O)O)NC(=O)[C@H](CC(N)=O)NC(=O)[C@H](CC(=O)O)NC(=O)[C@@H]2CCCN2C1=O` (H-[1Nal]CLGFMRKCIPDNDKCCRPNLVCSRTHKWCKYVF-NH2; disulfide 2-17, 9-23, 16-30) the IC50 [1] was > 5 µM and the IC50 [2] was 100 nM.

In the case of `CC[C@H](C)[C@@H]1NC(=O)[C@@H]2CSSC[C@@H]3NC(=O)[C@H](C(C)C)NC(=O)[C@H](CC(C)C)NC(=O)[C@H](CC(N)=O)NC(=O)[C@@H]4CCCN4C(=O)[C@H](CCCNC(=N)N)NC(=O)[C@H](CSSC[C@H](NC(=O)[C@@H](N)CC(=O)O)C(=O)N[C@@H](CC(C)C)C(=O)NCC(=O)N[C@@H](Cc4ccccc4)C(=O)N[C@@H](CCSC)C(=O)N[C@@H](CCCNC(=N)N)C(=O)N[C@@H](CCCCN)C(=O)N2)NC(=O)[C@H](CSSC[C@@H](C(=O)N[C@@H](CCCCN)C(=O)N[C@@H](Cc2ccc(O)cc2)C(=O)N[C@H](C(=O)N[C@@H](Cc2ccccc2)C(N)=O)C(C)C)NC(=O)[C@H](Cc2c[nH]c4ccccc24)NC(=O)[C@H](CCCCN)NC(=O)[C@H](Cc2c[nH]cn2)NC(=O)[C@H]([C@@H](C)O)NC(=O)[C@H](CCCNC(=N)N)NC(=O)[C@H](CO)NC3=O)NC(=O)[C@H](CCCCN)NC(=O)[C@H](CC(=O)O)NC(=O)[C@H](CC(N)=O)NC(=O)[C@H](Cc2cccc3ccccc23)NC(=O)[C@@H]2CCCN2C1=O` (H-DCLGFMRKCIP[1Nal]NDKCCRPNLVCSRTHKWCKYVF-NH2; disulfide 2-17, 9-23, 16-30), the IC50 [1] is reported as > 5 µM and the IC50 [2] is reported as 100 nM.

With `CC[C@H](C)[C@@H]1NC(=O)[C@@H]2CSSC[C@@H]3NC(=O)[C@H](C(C)C)NC(=O)[C@H](CC(C)C)NC(=O)[C@H](CC(N)=O)NC(=O)[C@@H]4CCCN4C(=O)[C@H](CCCNC(=N)N)NC(=O)[C@H](CSSC[C@H](NC(=O)[C@@H](N)CC(=O)O)C(=O)N[C@@H](CC(C)C)C(=O)NCC(=O)N[C@@H](Cc4ccccc4)C(=O)N[C@@H](CCSC)C(=O)N[C@@H](CCCNC(=N)N)C(=O)N[C@@H](CCCCN)C(=O)N2)NC(=O)[C@H](CSSC[C@@H](C(=O)N[C@@H](CCCCN)C(=O)N[C@@H](Cc2ccc(O)cc2)C(=O)N[C@H](C(=O)N[C@@H](Cc2ccccc2)C(N)=O)C(C)C)NC(=O)[C@H](Cc2c[nH]c4ccccc24)NC(=O)[C@H](CCCCN)NC(=O)[C@H](Cc2cnc[nH]2)NC(=O)[C@H]([C@@H](C)O)NC(=O)[C@H](CCCNC(=N)N)NC(=O)[C@H](CO)NC3=O)NC(=O)[C@H](CCCCN)NC(=O)[C@H](CC(=O)O)NC(=O)[C@H](CCCNC(=N)N)NC(=O)[C@H](CC(=O)O)NC(=O)[C@@H]2CCCN2C1=O` (H-DCLGFMRKCIPDRDKCCRPNLVCSRTHKWCKYVF-NH2; disulfide 2-17, 9-23, 16-30) the IC50 [1] was > 5 µM and the IC50 [2] was 140 nM.

In the case of `CC[C@H](C)[C@@H]1NC(=O)[C@@H]2CSSC[C@@H]3NC(=O)[C@H](C(C)C)NC(=O)[C@H](CC(C)C)NC(=O)[C@H](CC(N)=O)NC(=O)[C@@H]4CCCN4C(=O)[C@H](CCCNC(=N)N)NC(=O)[C@H](CSSC[C@H](NC(=O)[C@@H](N)CC(=O)O)C(=O)N[C@@H](CC(C)C)C(=O)NCC(=O)N[C@@H](Cc4ccccc4)C(=O)N[C@@H](CCSC)C(=O)N[C@@H](CCCNC(=N)N)C(=O)N[C@@H](CCCCN)C(=O)N2)NC(=O)[C@H](CSSC[C@@H](C(=O)N[C@@H](CCCCN)C(=O)N[C@@H](Cc2ccc(O)cc2)C(=O)N[C@H](C(=O)N[C@@H](Cc2ccccc2)C(N)=O)C(C)C)NC(=O)[C@H](CCCNC(=N)N)NC(=O)[C@H](CCCCN)NC(=O)[C@H](Cc2cnc[nH]2)NC(=O)[C@H]([C@@H](C)O)NC(=O)[C@H](CCCNC(=N)N)NC(=O)[C@H](CO)NC3=O)NC(=O)[C@H](CCCCN)NC(=O)[C@H](CC(=O)O)NC(=O)[C@H](CC(N)=O)NC(=O)[C@H](CC(=O)O)NC(=O)[C@@H]2CCCN2C1=O` (H-DCLGFMRKCIPDNDKCCRPNLVCSRTHKRCKYVF-NH2; disulfide 2-17, 9-23, 16-30), the IC50 [1] is reported as > 5 µM and the IC50 [2] is reported as > 5000 nM.

`CC[C@H](C)[C@@H]1NC(=O)[C@@H]2CSSC[C@@H]3NC(=O)[C@H](C(C)C)NC(=O)[C@H](CC(C)C)NC(=O)[C@H](CCCCN)NC(=O)[C@@H]4CCCN4C(=O)[C@H](CCCNC(=N)N)NC(=O)[C@H](CSSC[C@H](NC(=O)[C@@H](N)CC(=O)O)C(=O)N[C@@H](CC(C)C)C(=O)NCC(=O)N[C@@H](Cc4ccccc4)C(=O)N[C@@H](CCSC)C(=O)N[C@@H](CCCNC(=N)N)C(=O)N[C@@H](CCCCN)C(=O)N2)NC(=O)[C@H](CSSC[C@@H](C(=O)N[C@@H](CCCCN)C(=O)N[C@@H](Cc2ccc(O)cc2)C(=O)N[C@H](C(=O)N[C@@H](Cc2ccccc2)C(N)=O)C(C)C)NC(=O)[C@H](Cc2c[nH]c4ccccc24)NC(=O)[C@H](CCCCN)NC(=O)[C@H](Cc2cnc[nH]2)NC(=O)[C@H]([C@@H](C)O)NC(=O)[C@H](CCCNC(=N)N)NC(=O)[C@H](CO)NC3=O)NC(=O)[C@H](CCCCN)NC(=O)[C@H](CC(=O)O)NC(=O)[C@H](CC(N)=O)NC(=O)[C@H](CC(=O)O)NC(=O)[C@@H]2CCCN2C1=O` (H-DCLGFMRKCIPDNDKCCRPKLVCSRTHKWCKYVF-NH2; disulfide 2-17, 9-23, 16-30) was tested, and the IC50 [1] was > 5 µM and the IC50 [2] was 630 nM.

With `CC[C@H](C)[C@@H]1NC(=O)[C@@H]2CSSC[C@@H]3NC(=O)[C@H](C(C)C)NC(=O)[C@H](CC(C)C)NC(=O)[C@H](CC(N)=O)NC(=O)[C@@H]4CCCN4C(=O)[C@H](CCCNC(=N)N)NC(=O)[C@H](CSSC[C@H](NC(=O)[C@@H](N)CC(=O)O)C(=O)N[C@@H](CC(C)C)C(=O)NCC(=O)N[C@@H](Cc4ccccc4)C(=O)N[C@@H](Cc4cc5ccccc5[nH]4)C(=O)N[C@@H](CCCNC(=N)N)C(=O)N[C@@H](CCCCN)C(=O)N2)NC(=O)[C@H](CSSC[C@@H](C(=O)N[C@@H](CCCCN)C(=O)N[C@@H](Cc2ccc(O)cc2)C(=O)N[C@H](C(=O)N[C@@H](Cc2ccccc2)C(N)=O)C(C)C)NC(=O)[C@H](Cc2c[nH]c4ccccc24)NC(=O)[C@H](CCCCN)NC(=O)[C@H](Cc2cnc[nH]2)NC(=O)[C@H]([C@@H](C)O)NC(=O)[C@H](CCCNC(=N)N)NC(=O)[C@H](CO)NC3=O)NC(=O)[C@H](CCCCN)NC(=O)[C@H](CC(=O)O)NC(=O)[C@H](CC(N)=O)NC(=O)[C@H](CC(=O)O)NC(=O)[C@@H]2CCCN2C1=O` the IC50 [1] was 3.4 µM and the IC50 [2] was 30 nM.

`CC[C@H](C)[C@@H]1NC(=O)[C@@H]2CSSC[C@@H]3NC(=O)[C@H](C(C)C)NC(=O)[C@H](CC(C)C)NC(=O)[C@H](CC(N)=O)NC(=O)[C@@H]4CCCN4C(=O)[C@H](CCCNC(=N)N)NC(=O)[C@H](CSSC[C@H](NC(=O)[C@@H](N)CC(=O)O)C(=O)N[C@@H](CC(C)C)C(=O)NCC(=O)N[C@@H](Cc4ccccc4)C(=O)N[C@@H](CCSC)C(=O)N[C@@H](CCCNC(=N)N)C(=O)N[C@@H](CCCCN)C(=O)N2)NC(=O)[C@H](CSSC[C@@H](C(=O)N[C@@H](CCCNC(=N)N)C(=O)N[C@@H](Cc2ccc(O)cc2)C(=O)N[C@H](C(=O)N[C@@H](Cc2ccccc2)C(N)=O)C(C)C)NC(=O)[C@H](Cc2c[nH]c4ccccc24)NC(=O)[C@H](CCCCN)NC(=O)[C@H](Cc2cnc[nH]2)NC(=O)[C@H]([C@@H](C)O)NC(=O)[C@H](CCCNC(=N)N)NC(=O)[C@H](CO)NC3=O)NC(=O)[C@H](CCCCN)NC(=O)[C@H](CC(=O)O)NC(=O)[C@H](CC(N)=O)NC(=O)[C@H](CC(=O)O)NC(=O)[C@@H]2CCCN2C1=O` (H-DCLGFMRKCIPDNDKCCRPNLVCSRTHKWCRYVF-NH2; disulfide 2-17, 9-23, 16-30) was tested, and the IC50 [1] was > 5 µM and the IC50 [2] was 950 nM.

For `CC[C@H](C)[C@@H]1NC(=O)[C@@H]2CSSC[C@@H]3NC(=O)[C@H](C(C)C)NC(=O)[C@H](CC(C)C)NC(=O)[C@H](CC(N)=O)NC(=O)[C@@H]4CCCN4C(=O)[C@H](CCCNC(=N)N)NC(=O)[C@H](CSSC[C@H](NC(=O)[C@H](CC(=O)O)NC(=O)[C@@H](N)CCC(=O)O)C(=O)N[C@@H](CC(C)C)C(=O)NCC(=O)N[C@@H](Cc4ccccc4)C(=O)N[C@@H](CCSC)C(=O)N[C@@H](CCCNC(=N)N)C(=O)N[C@@H](CCCCN)C(=O)N2)NC(=O)[C@H](CSSC[C@@H](C(=O)N[C@@H](CCCCN)C(=O)N[C@@H](Cc2ccc(O)cc2)C(=O)N[C@H](C(=O)N[C@@H](Cc2ccccc2)C(N)=O)C(C)C)NC(=O)[C@H](Cc2c[nH]c4ccccc24)NC(=O)[C@H](CCCCN)NC(=O)[C@H](Cc2cnc[nH]2)NC(=O)[C@H]([C@@H](C)O)NC(=O)[C@H](CCCNC(=N)N)NC(=O)[C@H](CO)NC3=O)NC(=O)[C@H](CCCCN)NC(=O)[C@H](CC(=O)O)NC(=O)[C@H](CC(N)=O)NC(=O)[C@H](CC(=O)O)NC(=O)[C@@H]2CCCN2C1=O`, the IC50 [1] was > 5 µM and the IC50 [2] was 270 nM.
